IDE cell inh = inhibits human insulin-degrading enzyme in HEK cells. inhibition, % at 5.59 µM. 320,000 compounds, 0.41% hits. AID 434962. FAbetaB cleavage, fluorescence polarization;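 active means percent inhibition above the average of all tested compounds plus 3 SD, set per screening campaign, cut at about 16% in these data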;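 further: IDE supplied by intact live HEK cells; FP after avidin binding of uncleaved biotin substrate so inhibition keeps polarization high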
IDE cell activ = boosts human insulin-degrading enzyme activity in HEK cells; P14735; FAbeta-B cleavage, fluorescence polarization; 0% vehicle, 100% cell-free pure enzyme wells; activation, % at 5.96 µM; 340,000 compounds, 0.073% hits; AID 493087;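 active means activation above the mean of all tested compounds plus 3 SD, set per screening campaign, cut at about 17% in these data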
Rpn11 inh = inhibitors of human proteasome Rpn11 | O00487 | 360,000 compounds, 0.59% hits | human 26S proteasome, Ub4-pepOG fluorescence polarization; 20S core pre-blocked with epoxomicin | calls only at 20 µM;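 active means inhibition at 20 µM, scaled to each plate's controls, above about 33%, limit read from the data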
Target sequence (O00487 whole entry, looked up): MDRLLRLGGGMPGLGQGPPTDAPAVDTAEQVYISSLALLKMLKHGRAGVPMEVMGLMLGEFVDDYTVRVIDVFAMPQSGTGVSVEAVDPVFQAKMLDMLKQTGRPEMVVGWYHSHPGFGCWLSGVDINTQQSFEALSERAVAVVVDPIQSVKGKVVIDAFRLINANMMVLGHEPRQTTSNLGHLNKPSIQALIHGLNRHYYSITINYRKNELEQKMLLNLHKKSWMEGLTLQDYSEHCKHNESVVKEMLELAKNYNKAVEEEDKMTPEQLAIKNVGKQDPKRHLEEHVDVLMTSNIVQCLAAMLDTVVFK
CSN deneddyl inh = CSN deneddylation inhibition. Purified CSN, SCF-Nedd8-OG deneddylation, fluorescence polarization. inhibition, % at 12.5 µM. Q92905. AID 651999. 360,000 compounds, 0.38% hits;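 active means pattern-corrected inhibition above about 35%, with an unprinted fluorescence ratio check between 0.5 and 1.5, limit read from the data, passing the limit was not always enough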
Target sequence (Q92905 whole entry, looked up, one chain of several): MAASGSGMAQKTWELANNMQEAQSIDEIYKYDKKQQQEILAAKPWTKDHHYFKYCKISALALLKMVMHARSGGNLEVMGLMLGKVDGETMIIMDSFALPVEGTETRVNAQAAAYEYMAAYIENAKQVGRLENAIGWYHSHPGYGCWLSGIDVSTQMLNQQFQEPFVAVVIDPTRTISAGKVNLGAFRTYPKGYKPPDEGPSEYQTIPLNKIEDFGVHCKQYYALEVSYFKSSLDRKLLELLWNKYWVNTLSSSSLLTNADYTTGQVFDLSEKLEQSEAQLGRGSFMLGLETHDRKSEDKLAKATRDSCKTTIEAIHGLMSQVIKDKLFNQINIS
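Material: human Csn5 produced in HEK293T cells; Input: enzyme 0.24 nM; Reagent: SCFSkp2-Nedd8OG substrate at 10 nM final; Dosing: 12.5 µM compound; Incubation: 90 min reaction at room temperature; Detection: fluorescence polarization of the substrate; Evaluation: % inhibition of substrate cleavage by Csn5; Control set: substrate-only high control, full reaction low control.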
TPT1 inhibitor = blocks Candida albicans tRNA 2'-phosphotransferase. inhibition, % at 5 µM. 300,000 compounds, 0.81% hits. recombinant caTPT1, FP RNA substrate dephosphorylation;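 active means inhibition above the mean of all tested compounds plus 3 SD, set per screening campaign, cut at about 24% in these data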
HNF4A DNA FP = change in binding of human HNF4 alpha to DNA; P41235; HNF4a-FITC DNA binding, fluorescence polarization, 1 h; activity change, % at 10 µM; 360,000 compounds, 0.3% hits; in the data active means activity change above about 30%, passing the limit was not always enough
TPT1 inh confirm = TPT1 (C. albicans) inhibition, confirmation | shares compounds with TPT1 inhibitor | recombinant caTPT1, fluorescence polarization, RNase T1 coupled | inhibition, % at 5 µM | 2,400 compounds, 74% hits;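 active means inhibition above the primary screen limit, the mean inhibition of all tested compounds plus 3 SD, cut at about 25% in these data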
RNase T1 inh = blocks Aspergillus oryzae RNase T1, a TPT1 counter-screen | inhibition, % at 5 µM | RNase T1 cleavage, fluorescence polarization, 1536-well | 2,400 compounds, 83% hits | shares compounds with TPT1 inhibitor;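 active means inhibition above the solvent-only control well mean plus 3 SD, limit set per screening run, cut at about 23% in these data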;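 further: inhibitors block cleavage so intact labeled substrate keeps polarization high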
Of the large screens only hits and unclear results are named; the others gave an inactive call (follow-up assays come after a bar, where shown). Sampled rows, rich in hits. Any-hit rate of the full collection: about 1.7%.

CCNc1nc(NCC)nc(N/N=C/c2ccc(OC)cc2)n1	none (no result: IDE cell activ)
Cc1cccc(Nc2ncnc3c2cnn3Cc2ccccc2)c1	none
COC(=O)Cc1cc(C)cc2c(=O)cc(-c3ccoc3)oc12	TPT1 inhibitor 33.5 (not shown: IDE cell activ, Rpn11 inh) | TPT1 inh confirm 53.0 | RNase T1 inh 66.4
Cc1ccc(NC(=O)c2ccc(NCCc3ccccc3)c([N+](=O)[O-])c2)cc1F	TPT1 inhibitor 59, HNF4A DNA FP 54 (not shown: Rpn11 inh) | TPT1 inh confirm 108 | RNase T1 inh 113
CC1CC/C(=C\c2ccc3c(c2)OCO3)C(=O)/C1=C/c1ccc2c(c1)OCO2 (configuration not stated)	TPT1 inhibitor 31 | TPT1 inh confirm inactive | RNase T1 inh inactive
Cc1ccc(S(=O)(=O)CCSc2nc(C)cc(C(F)(F)F)c2C#N)cc1	TPT1 inhibitor 39.8 (not shown: Rpn11 inh) | TPT1 inh confirm 57.7 | RNase T1 inh 69.4
C=C(C)COc1ccc2c(CC)cc(=O)oc2c1	none
CCOC(=O)c1c(CC(C)C)csc1/N=C/C1C(=O)CCCC1=O	TPT1 inhibitor 126 | TPT1 inh confirm inactive | RNase T1 inh inactive
COc1ccc(NC(=O)CN2CCN(C(=O)C3CCCO3)CC2)c(OC)c1 (configuration not stated)	none
C/C(=N/Nc1ccc([N+](=O)[O-])cc1)c1ccc(C)cc1C	TPT1 inhibitor 26.0 | TPT1 inh confirm 35.9 | RNase T1 inh 46.7
COc1ccc(CN2CC[C@H]3C=CCc4cccc(c43)C2)cc1	none (no result: TPT1 inhibitor)
CCOc1ccc(-c2nn(-c3ccccc3)cc2/C=C2\SC(=S)N(Cc3ccco3)C2=O)cc1	none
Cc1ccc(-c2nnn(CCC(=O)NC(C)(C)C)n2)cc1	none
Cc1cc(=O)[nH]c(SCC(=O)c2ccccc2)c1C#N	TPT1 inhibitor 51.1 | TPT1 inh confirm 31.1 | RNase T1 inh 45.4
Cc1nnc(SCC(=O)Nc2ccc3c(c2)OCCO3)n1CC1CCCO1 (configuration not stated)	none
COc1ccc2nc(C)cc(NCc3ccc(F)cc3)c2c1	TPT1 inhibitor 69 (not shown: Rpn11 inh) | TPT1 inh confirm 82 | RNase T1 inh 85
CN(C)c1ccc(/C=N/NC(=O)c2ccccc2)cc1	none
CN(C)c1ccc(/C=C(\NC(=O)c2ccccc2)C(=O)NCCN2CCOCC2)cc1	TPT1 inhibitor 28.5 | TPT1 inh confirm inactive | RNase T1 inh 22.6
O=C(COc1ccc(S(=O)(=O)Nc2ccccc2)cc1)NCc1ccccn1	none (no result: IDE cell inh, TPT1 inhibitor)
Cc1ccc(OCCN2C(=O)S/C(=C\c3ccc(C)o3)C2=O)cc1	none
Cc1ccc2c(c1)C1(C(=O)N2C)N2CC3(C)CN1CC(C)(C2)C3=O (configuration not stated)	TPT1 inhibitor 64.1 | TPT1 inh confirm inactive | RNase T1 inh inactive
CCC(CC)C1C(C#N)=C(N)SC(N)=C1C#N	TPT1 inhibitor 38.5 | TPT1 inh confirm inactive | RNase T1 inh inactive
O=C(/C=C/c1ccc(Br)cc1)c1ccco1	none
CCc1ccccc1-n1c(SCC(=O)N2CCCC2)nc2[nH]ncc2c1=O	none
O=C(Nc1ccn(-c2ccccc2)n1)c1ccccc1Br	TPT1 inhibitor 33.5 | TPT1 inh confirm inactive | RNase T1 inh inactive
Cn1c(N/N=C/c2cc3ccccc3nc2Cl)nc2ccccc21	TPT1 inhibitor 69, HNF4A DNA FP 60 | TPT1 inh confirm inactive | RNase T1 inh inactive
Cc1nn(C)c(Cl)c1CN1CCC(CO)(CCOc2ccccc2)CC1	none
Cc1sc2nc(COC(=O)c3cccc(S(=O)(=O)N(C)c4ccccc4)c3)[nH]c(=O)c2c1C	TPT1 inhibitor 52 (not shown: Rpn11 inh) | TPT1 inh confirm 45 | RNase T1 inh 55
COC(=O)CN1C(=O)S/C(=C/c2ccc(N3CCCCC3)o2)C1=O	TPT1 inhibitor 181.2 (not shown: Rpn11 inh) | TPT1 inh confirm 191.3 | RNase T1 inh 170.1
COc1ccc(C(=O)/C=C2\NCCc3cc(OC)c(OC)cc32)cc1OC	TPT1 inhibitor 53.2 | TPT1 inh confirm inactive | RNase T1 inh 25.1
COc1ccc(NC(=O)c2cc([N+](=O)[O-])ccc2N2CCCC2)cc1	none (no result: IDE cell activ)
Cc1ccc2c(c1)=N/C(=N\c1[nH]c(O)c3ccccc13)N=2	none (not shown: IDE cell inh, IDE cell activ, Rpn11 inh, TPT1 inhibitor)
CC(C)n1cc(/C=C/c2cc[n+](C)cc2)c2ccccc21	none (not shown: IDE cell inh, Rpn11 inh, TPT1 inhibitor)
O=C(/C=C/N1CCOCC1)c1coc2ccccc12	TPT1 inhibitor 25.5 | TPT1 inh confirm inactive | RNase T1 inh inactive
COc1cc(/C=C2/C(=O)CNC2=O)ccc1O	TPT1 inhibitor 29.9 | TPT1 inh confirm 54.6 | RNase T1 inh 77.1
COCC(=O)N(C)c1nnc(-c2ccccn2)s1	none
CCN1c2ccccc2NC2C1C(C(C)=O)C(=O)N2c1ccc(Cl)cc1 (configuration not stated)	TPT1 inhibitor 60, HNF4A DNA FP 45 (not shown: Rpn11 inh) | TPT1 inh confirm 76 | RNase T1 inh 85
COc1cc(/C=C(\NC(C)=O)C(=O)NC(C)(C)C)ccc1OC(C)=O	none
Cc1sc2nc(SC(C)C)nc(N)c2c1C	none
CC(C)(C)NC(=O)NC(=O)CN1CCN(c2ccccc2)CC1	none
COc1ccc2nc(C)cc(Nc3ccc(C)cc3)c2c1	none (no result: IDE cell inh, TPT1 inhibitor)
CCCN1C(=O)S/C(=C/c2ccc(N3CCOCC3)o2)C1=O	TPT1 inhibitor 179.9 (not shown: Rpn11 inh) | TPT1 inh confirm 183.4 | RNase T1 inh 165.7
COCCOc1ccc(C(F)(F)F)cc1NC(=O)COC(=O)Cc1c[nH]c2ccccc12	none (no result: TPT1 inhibitor)
CCCN1C(=O)S/C(=C\c2ccc(N3CCOCC3)o2)C1=O	TPT1 inhibitor active (not shown: Rpn11 inh) | TPT1 inh confirm 187.5 | RNase T1 inh 168.5
O=C1NC(=Nc2ccccc2Cl)S/C1=C\c1cccc([N+](=O)[O-])c1O	TPT1 inhibitor 28.3 | TPT1 inh confirm 41.7 | RNase T1 inh 54.6
c1ccc2c(c1)CCNC2c1ccncc1 (configuration not stated)	none
O=C1/C(=C/c2ccc(O)c([N+](=O)[O-])c2)SC(=S)N1Cc1ccccc1	none
